Values after ≈ are worked out from the molar mass of the structure shown.
Assays:
Escherichia coli [1] = test: Inhibition of Escherichia coli DNA gyrase A2B2 complex after 30 mins by supercoiling assay
Staphylococcus aureus [2] = test: (§1) Antimicrobial activity against Staphylococcus aureus Smith after 18 hrs by agar dilution method; format: functional
Outline: (§2)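 Agar dilution on Mueller-Hinton medium, inoculum 10⁴ CFU/spot; MIC is the minimum inhibitory concentration against the named strain.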

Staphylococcus aureus [3] = test: Antimicrobial activity against Staphylococcus aureus Smith infected in iv dosed septicaemia Swiss albino mouse model after 4 days; format: functional; conditions: 96 h
Outline: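 Septicaemia model in mice infected with S. aureus Smith, compound given iv. In experiments with 0-1 survivors among 5-10 control mice, ED₅₀ (mg/kg) taken as lowest dose giving 3-5 survivors out of 5 infected mice.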

Staphylococcus aureus [4] = test: Antimicrobial activity against Staphylococcus aureus ATCC 25923 after 18 hrs by agar dilution method; format: functional; conditions: ATCC 25923, 18 h; outline: as §2
[5] = tested on: Staphylococcus epidermidis; test: Antimicrobial activity against Staphylococcus epidermidis 16/2 after 18 hrs by agar dilution method; format: functional; conditions: 16/2, 18 h; outline: as §2
[6] = tested on: Stenotrophomonas maltophilia; test: Antimicrobial activity against Xanthomonas maltophilia IAC 739 after 18 hrs by agar dilution method; format: functional; conditions: IAC 739, 18 h; outline: as §2
Escherichia coli [7] = test: Antimicrobial activity against Escherichia coli 25922 after 18 hrs by agar dilution method; format: functional; conditions: Escherichia coli, 25922, 18 h; outline: as §2
Staphylococcus aureus [8] = test: as §1; format: functional; outline: as §2; remark: listed apart in the source
Enterococcus faecalis [9] = test: Antimicrobial activity against Enterococcus faecalis 6 after 18 hrs by agar dilution method; conditions: Enterococcus faecalis, 6, 18 h
[10] = Octanol-water partition coefficient, log D of the compound at pH 7.4 by shake-flask method; format: physicochemical
Outline: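 Octanol/water partition measured by shake-flask at pH 7.4.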

Streptococcus pyogenes = test: Antimicrobial activity against Streptococcus pyogenes b15 after 18 hrs by agar dilution method; format: functional; conditions: b15, 18 h; outline: as §2
Enterococcus faecalis [11] = test: Antimicrobial activity against multidrug-resistant Enterococcus faecalis after 18 hrs by agar dilution method; format: functional
Outline: (§3)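 Agar dilution on Mueller-Hinton agar, inoculum 10⁴ CFU/spot, against panels of multiresistant clinical strains (S. aureus 11, E. faecalis 16, E. faecium 23). MIC_50/90 in μg/mL taken as the minimum concentration inhibiting at least 50% or 90% of the strains tested.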

Enterococcus faecium = test: Antimicrobial activity against multidrug-resistant Enterococcus faecium after 18 hrs by agar dilution method; format: functional; outline: as §3
Staphylococcus aureus [12] = test: Antimicrobial activity against multidrug-resistant Staphylococcus aureus after 18 hrs by agar dilution method; format: functional; outline: as §3

SMILES | MNEC (Escherichia coli [1]) [µg/mL] | MIC (Staphylococcus aureus [2]) [µg/mL] | ED50 (Staphylococcus aureus [3]) [mg/kg] | also measured
COc1cc(O)c2c(c1Br)C(=O)OCCNCC(=S)N[C@H](c1nc(C)no1)CSC2.Cl | 0.1 | 0.5 | > 25 | –
COc1cc(O)c2c(c1C)C(=O)OCC(=O)NCC(=S)N[C@H](c1nc(C)no1)CSC2 | 0.001 | 0.5 (≈ 1.07 µM) | 25 | MIC (Staphylococcus aureus [4]): 1 µg/mL (≈ 2.14 µM); MIC [5]: < 0.12 µg/mL; MIC [6]: 4 µg/mL (≈ 8.57 µM); MIC (Escherichia coli [7]): > 64 µg/mL; MIC (Staphylococcus aureus [8]): 0.5 µg/mL (≈ 1.07 µM); MIC (Enterococcus faecalis [9]): 0.5 µg/mL (≈ 1.07 µM); logD [10]: 2.32
COc1cc(O)c2c(c1Br)C(=O)OCC(=O)NCC(=S)N[C@H](c1nc(CNC(C)C)no1)CSC2.Cl | 0.02 | 0.5 | 12 | MIC (Staphylococcus aureus [4]): 1 µg/mL; MIC [5]: < 0.12 µg/mL; MIC [6]: 16 µg/mL; MIC (Escherichia coli [7]): > 64 µg/mL; MIC (Streptococcus pyogenes): 0.25 µg/mL; MIC (Staphylococcus aureus [8]): 0.5 µg/mL; MIC (Enterococcus faecalis [9]): 0.25 µg/mL
COc1cc(O)c2c(c1Br)C(=O)OCC(=O)N(C)CC(=S)N[C@H](c1nc(C)no1)CSC2 | 0.05 | 0.5 (≈ 0.917 µM) | – | –
COc1cc(O)c2c(c1C)C(=O)O[C@H](CO)CCCC(=S)N[C@H](c1nc(CN)no1)CSC2 | 0.005 | 32 (≈ 64.4 µM) | – | –
COc1cc(O)c2c(c1Br)C(=O)OCC(=O)NCC(=S)N[C@H](c1nc(C)no1)CSC2 | 0.05 | 0.12 (≈ 0.226 µM) | 12.5 | MIC (Staphylococcus aureus [4]): 0.25 µg/mL (≈ 0.47 µM); MIC [5]: < 0.12 µg/mL; MIC [6]: 0.25 µg/mL (≈ 0.47 µM); MIC (Escherichia coli [7]): > 64 µg/mL; MIC (Streptococcus pyogenes): 0.12 µg/mL (≈ 0.226 µM); MIC (Staphylococcus aureus [8]): < 0.12 µg/mL; MIC (Enterococcus faecalis [9]): < 0.12 µg/mL; logD [10]: 2.61
COc1cc(O)c2c(c1Br)C(=O)OCC(=O)NCC(=O)N[C@H](c1nc(CN)no1)CSC2.Cl | 0.1 | 32 | – | –
COc1cc(O)c2c(c1Br)C(=O)OCC(=S)NCC(=S)N[C@H](c1nc(C)no1)CSC2 | 0.2 | 1 (≈ 1.83 µM) | – | –
COc1cc(O)c2c(c1Br)C(=O)OCCCCC(=S)N[C@H](c1nc(CN)no1)CSC2.Cl | 0.05 | 0.5 | 12.5 | –
COc1cc(O)c2c(c1C)C(=O)OCCCCC(=S)N[C@H](c1nc(CO)no1)CSC2 | 0.001 | 0.25 (≈ 0.535 µM) | 25 | –
COc1cc(O)c2c(c1C)C(=O)OCC(=S)NCC(=O)N[C@H](c1nc(C)no1)CSC2 | 0.005 | 2 (≈ 4.29 µM) | > 25 | –
C[C@@H](O)[C@H]1C(=O)N2C(C(=O)O)=C(SCCNC=N)C[C@H]12 [IMIPENEM ANHYDROUS] | – | – | – | MIC50 (Enterococcus faecalis [11]): 2 µg/mL (≈ 6.68 µM); MIC90 (Enterococcus faecalis [11]): 2 µg/mL (≈ 6.68 µM); MIC50 (Enterococcus faecium): 64 µg/mL (≈ 214 µM); MIC90 (Enterococcus faecium): > 64 µg/mL; MIC50 (Staphylococcus aureus [12]): 32 µg/mL (≈ 107 µM); MIC90 (Staphylococcus aureus [12]): 64 µg/mL (≈ 214 µM)
COc1cc(O)c2c(c1Br)C(=O)OCC(=O)NCC(=O)N[C@H](c1nc(C3CC3)no1)CSC2 | 0.02 | 2 (≈ 3.69 µM) | 6 | –
COc1cc(O)c2c(c1C)C(=O)OCC(=S)NCC(=S)N[C@H](c1nc(C)no1)CSC2 | 0.002 | 0.5 (≈ 1.04 µM) | – | –
COc1cc(O)c2c(c1Br)C(=O)OCC(=O)NCC(=O)N[C@H](c1nc(CO)no1)CSC2 | 0.02 | 32 (≈ 60.2 µM) | – | –
COC(=O)[C@@H]1CSCc2c(O)cc(OC)c(C)c2C(=O)OCCCC/C(S)=N/1 | 0.01 | – | – | –
COc1cc(O)c2c(c1Cl)C(=O)OCC(=O)NCC(=O)N[C@H](c1nc(C)no1)CSC2 | 0.02 | 8 (≈ 17 µM) | 25 | –
COc1cc(O)c2c(c1Br)C(=O)OCCNCC(=O)N[C@H](c1nc(C)no1)CSC2.Cl | 0.01 | 1 | 25 | –
COc1cc(O)c2c(c1Br)C(=O)OCC(=O)NCC(=O)N[C@H](c1nc(CNC(C)C)no1)CSC2.Cl | 0.02 | 16 | – | –
COc1cc(O)c2c(c1Br)C(=O)OCCN(C(=O)[C@@H](N)CC(C)C)CC(=O)N[C@H](c1nc(C)no1)CSC2.Cl | 0.1 | 16 | – | –
COc1cc(O)c2c(c1Cl)C(=O)OCCCCC(=O)N[C@H](c1nc(C)no1)CSC2 | 0.005 | 0.25 (≈ 0.548 µM) | > 25 | –
COc1cc(O)c2c(c1C)C(=O)OC[C@H](CO)CCC(=O)N[C@H](c1nc(C)no1)CSC2 | 0.005 | 8 (≈ 17.2 µM) | – | –
COc1cc(O)c2c(c1Br)C(=O)OCCN(C(C)=O)CC(=O)N[C@H](c1nc(C)no1)CSC2 | 0.01 | 16 (≈ 29.4 µM) | – | –

— ChEMBL document CHEMBL1764975, “A new DNA gyrase inhibitor subclass of the cyclothialidine family based on a bicyclic dilactam-lactone scaffold. Synthesis and antibacterial properties” (J Med Chem, 2011)
